This is an account of results in paper PMC3179183 (Bioorganic & medicinal chemistry letters, 2010).

Structures are written as SMILES. Read-outs that look alike come from different tables or passages of the source.

Data set [1] addresses T1, M5 (Homo sapiens, UniProt P08912).
T1 sequence (P08912 1-532): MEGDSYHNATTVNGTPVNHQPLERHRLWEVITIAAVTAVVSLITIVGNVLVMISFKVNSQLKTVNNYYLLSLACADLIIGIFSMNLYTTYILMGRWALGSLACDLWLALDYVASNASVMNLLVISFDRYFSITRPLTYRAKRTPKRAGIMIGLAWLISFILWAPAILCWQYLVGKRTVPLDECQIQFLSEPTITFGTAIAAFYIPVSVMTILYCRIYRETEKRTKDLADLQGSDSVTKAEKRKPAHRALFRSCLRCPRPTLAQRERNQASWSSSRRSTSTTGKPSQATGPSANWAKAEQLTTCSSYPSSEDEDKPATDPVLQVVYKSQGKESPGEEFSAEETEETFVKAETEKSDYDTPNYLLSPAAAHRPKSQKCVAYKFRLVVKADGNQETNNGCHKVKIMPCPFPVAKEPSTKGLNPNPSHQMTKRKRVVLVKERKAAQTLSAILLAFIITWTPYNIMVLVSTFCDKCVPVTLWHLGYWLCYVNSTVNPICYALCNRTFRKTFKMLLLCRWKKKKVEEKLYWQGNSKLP
In kind it is cell-based. The settings on record: single point 10 µM, M5-CHO cells.

Data set [2] deals with T1, M5. The experiment in a line: M5 PAM activity, mobilization of intracellular calcium in M5 CHO cells. In kind it is cell-based.
The target in data set [3] is T2, M1 (Homo sapiens, UniProt P11229).
T2 sequence (P11229 1-460): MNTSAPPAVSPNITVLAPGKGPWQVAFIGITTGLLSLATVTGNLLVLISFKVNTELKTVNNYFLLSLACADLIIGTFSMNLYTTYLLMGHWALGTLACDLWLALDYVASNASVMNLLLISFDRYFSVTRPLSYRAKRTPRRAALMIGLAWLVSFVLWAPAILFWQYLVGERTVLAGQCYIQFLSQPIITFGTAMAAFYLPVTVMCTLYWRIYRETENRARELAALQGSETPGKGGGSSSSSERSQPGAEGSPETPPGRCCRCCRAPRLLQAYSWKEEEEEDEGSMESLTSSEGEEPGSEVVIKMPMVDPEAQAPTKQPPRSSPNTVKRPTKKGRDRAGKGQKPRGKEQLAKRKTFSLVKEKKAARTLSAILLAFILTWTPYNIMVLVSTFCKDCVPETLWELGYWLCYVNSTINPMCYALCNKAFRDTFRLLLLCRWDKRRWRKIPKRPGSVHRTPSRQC
The experiment in a line: 30 µM fold-shift selectivity assay, M1. In kind it is cell-based. An outline of the steps: (§1)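 Intracellular calcium mobilization in CHO cells expressing the receptor. Test compound at a fixed 30 µM, read as the fold-shift of the acetylcholine concentration-response. Data are means from at least three independent determinations.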

The target in data set [4] is T3, M2 (Homo sapiens, UniProt P08172).
T3 sequence (P08172 1-466): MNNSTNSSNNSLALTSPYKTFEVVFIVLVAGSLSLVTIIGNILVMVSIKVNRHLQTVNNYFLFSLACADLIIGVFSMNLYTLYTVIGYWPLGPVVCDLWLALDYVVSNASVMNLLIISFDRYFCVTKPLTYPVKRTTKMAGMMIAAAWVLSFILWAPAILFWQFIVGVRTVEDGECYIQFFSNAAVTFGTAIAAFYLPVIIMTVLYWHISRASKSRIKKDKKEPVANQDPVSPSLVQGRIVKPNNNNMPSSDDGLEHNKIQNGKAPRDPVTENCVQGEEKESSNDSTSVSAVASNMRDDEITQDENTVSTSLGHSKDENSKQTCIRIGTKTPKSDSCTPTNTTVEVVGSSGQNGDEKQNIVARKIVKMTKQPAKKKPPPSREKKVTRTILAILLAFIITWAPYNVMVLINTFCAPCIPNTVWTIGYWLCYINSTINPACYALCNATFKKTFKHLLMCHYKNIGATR
The data set is described as follows: 30 µM fold-shift selectivity assay, M2. In kind it is cell-based. An outline of the steps: (§2)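 Intracellular calcium mobilization in CHO cells expressing the receptor co-transfected with Gqi5 to couple it to calcium signalling. Test compound at a fixed 30 µM, read as the fold-shift of the acetylcholine concentration-response. Data are means from at least three independent determinations.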

For data set [5], the target named is T4, M4 (Homo sapiens, UniProt P08173).
T4 sequence (P08173 1-479): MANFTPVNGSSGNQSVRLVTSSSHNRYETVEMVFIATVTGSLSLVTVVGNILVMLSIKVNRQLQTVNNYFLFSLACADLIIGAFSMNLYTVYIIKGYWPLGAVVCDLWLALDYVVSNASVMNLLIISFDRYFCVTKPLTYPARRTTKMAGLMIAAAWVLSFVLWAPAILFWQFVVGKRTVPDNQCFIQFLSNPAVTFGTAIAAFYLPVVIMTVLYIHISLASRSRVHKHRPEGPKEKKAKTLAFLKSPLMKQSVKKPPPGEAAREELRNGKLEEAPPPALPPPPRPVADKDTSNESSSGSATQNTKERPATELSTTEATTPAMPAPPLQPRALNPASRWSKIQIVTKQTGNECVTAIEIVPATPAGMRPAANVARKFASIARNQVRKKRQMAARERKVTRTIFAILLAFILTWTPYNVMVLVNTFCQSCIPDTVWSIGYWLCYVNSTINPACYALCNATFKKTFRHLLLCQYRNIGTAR
The experiment in a line: 30 µM fold-shift selectivity assay, M4. The data set is classed as cell-based. An outline of the steps: as §2

The target in data set [6] is T5, M3 (Homo sapiens, UniProt P20309). The experiment in a line: 30 µM fold-shift selectivity assay, M3. The data set is classed as cell-based. The method, boiled down:
as §1

In data set [7] the target is T1, M5. The experiment in a line: Human M5 ACh fold-shift assay at 30 µM. In kind it is cell-based.
Data set [8] can be described thus: Ancillary pharmacology panel. The data set is classed as binding.
Another data set concerns the target NET (Homo sapiens, UniProt P23975). The data set is described as follows: Ancillary pharmacology panel, NET. The settings on record: same assay panel; significant = >50% inhibition at 10 µM. In kind it is binding.
The target of the next data set is H1 (Homo sapiens, UniProt P35367). The data set is described as follows: Ancillary pharmacology panel, H1. The settings on record: same assay panel; significant = >50% inhibition at 10 µM. The data set is classed as binding.
Sequence of H1 (P35367 whole entry): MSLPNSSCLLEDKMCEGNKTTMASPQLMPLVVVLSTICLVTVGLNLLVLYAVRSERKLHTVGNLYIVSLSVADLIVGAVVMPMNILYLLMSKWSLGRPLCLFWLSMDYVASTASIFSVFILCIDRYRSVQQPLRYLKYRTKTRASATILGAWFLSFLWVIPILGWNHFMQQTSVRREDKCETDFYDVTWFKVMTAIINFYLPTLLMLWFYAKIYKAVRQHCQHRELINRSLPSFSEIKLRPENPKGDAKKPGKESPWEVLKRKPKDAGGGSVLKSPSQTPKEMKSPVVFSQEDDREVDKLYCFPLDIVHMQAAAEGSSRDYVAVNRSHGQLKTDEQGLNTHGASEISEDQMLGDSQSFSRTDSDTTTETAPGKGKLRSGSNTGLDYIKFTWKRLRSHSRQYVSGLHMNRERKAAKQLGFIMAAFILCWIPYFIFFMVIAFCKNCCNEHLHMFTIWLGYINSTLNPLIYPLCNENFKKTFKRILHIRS
The target of data set [9] is T3, M2. The settings on record: read-out: M2 EC50, cited from earlier work.
Data set [10] concerns the target T1, M5. The settings on record: read-out: M5 EC50; vs. M2–M5; cited from earlier work.
The target in data set [11] is T4, M4. The settings on record: read-out: M4 EC50, cited from earlier work.
The target of data set [12] is T2, M1. The settings on record: read-out: M1 EC50, cited from earlier work.
Data set [13] concerns the target T5, M3. The settings on record: read-out: M3 EC50, cited from earlier work.
The conditions of data set [14]: cited from earlier work.
The conditions of data set [15]: in words; cited from earlier work.

T5 sequence (P20309 whole entry): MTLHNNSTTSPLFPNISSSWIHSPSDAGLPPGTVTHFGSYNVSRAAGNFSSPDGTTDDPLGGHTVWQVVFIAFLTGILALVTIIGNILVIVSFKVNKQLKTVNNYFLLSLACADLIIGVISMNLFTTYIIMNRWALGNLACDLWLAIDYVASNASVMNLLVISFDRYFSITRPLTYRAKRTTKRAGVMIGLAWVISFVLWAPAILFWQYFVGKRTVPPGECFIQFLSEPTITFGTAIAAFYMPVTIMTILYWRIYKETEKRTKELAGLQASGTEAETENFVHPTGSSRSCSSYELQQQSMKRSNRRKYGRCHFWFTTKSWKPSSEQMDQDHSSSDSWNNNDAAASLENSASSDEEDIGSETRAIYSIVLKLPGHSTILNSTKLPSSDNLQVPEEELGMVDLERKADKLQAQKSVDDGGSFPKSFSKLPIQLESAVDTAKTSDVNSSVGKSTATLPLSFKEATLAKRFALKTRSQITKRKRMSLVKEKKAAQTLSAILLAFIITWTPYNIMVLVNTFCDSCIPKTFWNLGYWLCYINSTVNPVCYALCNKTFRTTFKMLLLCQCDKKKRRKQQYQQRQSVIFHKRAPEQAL
Sequence of NET (P23975 whole entry): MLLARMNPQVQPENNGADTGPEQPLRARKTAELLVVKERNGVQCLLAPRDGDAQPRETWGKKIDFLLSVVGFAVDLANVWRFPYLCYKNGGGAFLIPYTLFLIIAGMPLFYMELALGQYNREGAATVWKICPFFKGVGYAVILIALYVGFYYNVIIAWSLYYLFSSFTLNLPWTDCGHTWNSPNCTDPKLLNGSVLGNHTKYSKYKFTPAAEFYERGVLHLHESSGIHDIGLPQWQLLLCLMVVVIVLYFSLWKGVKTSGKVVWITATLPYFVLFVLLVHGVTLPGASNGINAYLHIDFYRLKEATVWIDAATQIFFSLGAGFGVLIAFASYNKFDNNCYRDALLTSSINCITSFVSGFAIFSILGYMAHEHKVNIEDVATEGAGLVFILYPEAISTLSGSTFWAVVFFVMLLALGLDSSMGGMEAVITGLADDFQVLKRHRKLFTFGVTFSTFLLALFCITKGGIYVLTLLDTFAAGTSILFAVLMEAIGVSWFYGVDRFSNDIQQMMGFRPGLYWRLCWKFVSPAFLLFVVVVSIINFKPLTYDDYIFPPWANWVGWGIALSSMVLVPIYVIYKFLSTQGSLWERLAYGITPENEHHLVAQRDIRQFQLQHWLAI

In the case of `CC1CCCN(COc2ccc3c(c2)C(=O)C(=O)N3Cc2ccc(-c3ccccc3)cc2)C1` (centres unmarked) [10ee], the “ability to potentiate an EC20 of ACh” value at M5 [1] was “did decrease the ACh EC20”.
The same measure, in the same setting: next, `CN(C)CCOc1ccc2c(c1)C(=O)C(=O)N2Cc1ccc(-c2ccccc2)cc1` [10gg]: “did decrease the ACh EC20”.
The same measure, in the same setting: next, `O=C1C(=O)N(Cc2ccc(-c3ccccc3)cc2)c2ccc(OCCN3CCCC3)cc21` [10kk]: “did decrease the ACh EC20”.
For the compound `O=C1C(=O)N(Cc2ccc(-c3cccnc3)cn2)c2ccc(OC(F)(F)F)cc21` [21b], the “M5 PAM activity (in words)” value at M5 [2] is “devoid of M5 PAM activity”.
Still for that read-out and setting: then `O=C1C(=O)N(Cc2ccc(-c3ccncc3)cn2)c2ccc(OC(F)(F)F)cc21` [21c], with “devoid of M5 PAM activity”.
Regarding `O=C1C(=O)N(Cc2ccc(-c3ccccc3)nc2)c2ccc(OC(F)(F)F)cc21` [22a], the “effect on M1, fold-shift selectivity” value at M1 [3] was “neither 22a nor 27b showed any significant effect”. Moreover, the “effect on M2, fold-shift selectivity” value on M2 [4] was “neither 22a nor 27b showed any significant effect”. The “effect on M4, fold-shift selectivity” value on M4 [5] is recorded as “neither 22a nor 27b showed any significant effect”. On M3 [6], the “effect on M3, fold-shift selectivity” value is reported as “neither 22a nor 27b showed any significant effect”. Besides, the allosteric agonism at M5 [7] is ~ 20%.
With `O=C1C(=O)N(Cc2ccc(Oc3cccc(F)n3)cc2)c2ccc(OC(F)(F)F)cc21` [27b], the “effect on M1, fold-shift selectivity” value on M1 [3] is given as “neither 22a nor 27b showed any significant effect”. In addition, the “effect on M2, fold-shift selectivity” value on M2 [4] was “neither 22a nor 27b showed any significant effect”. In addition, at M4 [5], the “effect on M4, fold-shift selectivity” value is recorded as “neither 22a nor 27b showed any significant effect”. Further, in data set [8] (of the 68 targets), the “number of targets with modest activities” value was found to be 11 targets. In addition, the “activity at NET” value at NET is listed as “significant activity”. In addition, the “effect on M3, fold-shift selectivity” value on M3 [6] is “neither 22a nor 27b showed any significant effect”. For the same compound, the “activity at H1” value at H1 is “significant activity”.
Turning to `Cn1cc(-c2ccc(CN3C(=O)C(=O)c4ccccc43)c(F)c2)cn1` [compound 2], the EC50 (usually the concentration needed to bring the measured effect to its halfway point) on M2 [9] (vs. M2–M5) was above 30 µM; on M5 [10] it was above 30 µM; on M4 [11] (vs. M2–M5), above 30 µM; at M1 [12] (PAM), 0.83 µM; at M3 [13] (vs. M2–M5) it was above 30 µM.
Consider `O=C1C(=O)N(Cc2ccc(-c3ccccc3)cc2)c2ccc(OC(F)(F)F)cc21` [compound 4], for which the logP (commonly a log measure of how a compound divides between an organic and an aqueous phase) in data set [14] is above 4.5. Further, the EC50 on M2 [9] (vs. M1–M4), at M4 [11] (vs. M1–M4), on M1 [12] (vs. M1–M4) and on M3 [13] (vs. M1–M4) was above 30 µM throughout. Besides, the solubility result in data set [15] was “limited solubility”.
Consider `O=C1C(=O)N(Cc2ccc(Oc3ccccc3)cc2)c2ccc(OC(F)(F)F)cc21` [compound 5], for which the logP in data set [14] is above 4.5. In addition, the EC50 on M2 [9] (vs. M1–M4), on M4 [11] (vs. M1–M4), at M1 [12] (vs. M1–M4) and on M3 [13] (vs. M1–M4) was above 30 µM in each case. In addition, in [8] (of 68 targets, 10 µM), the “number of targets with significant activity (>50% inhibition at 10 µM)” value was found to be 32 targets. Besides, in data set [15], the solubility entry is “limited solubility”.
As to `O=C1C(=O)N(Cc2ccc(-c3ccccc3)cc2F)c2ccc(OC(F)(F)F)cc21` [compound 11], the “M5 PAM activity (in words)” value on M5 [2] was “loss in both potency and efficacy”.
Same read-out and setting: then `O=C1C(=O)N(Cc2c(F)cc(-c3ccccc3)cc2F)c2ccc(OC(F)(F)F)cc21` [compound 12], with “loss in both potency and efficacy”; and `O=C1C(=O)N(Cc2ccc3c(c2)OCO3)c2ccc(OC(F)(F)F)cc21` [compound 13], with “highly efficacious M5 PAM of comparable potency to 4”.
